Assay [1] relates to Bcl-2 3256 cells (Bcl-2 dependent).
In assay [2] the test system is Mcl-1 2640 cells (Mcl-1 dependent). Kind of assay: BH3 profiling, Mcl-1 2640. It is filed as cell-based, murine. The note with it: 5 μM peptide. An outline of the steps: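 Myc-driven murine leukemia line, Mcl-1 dependent, grown in RPMI 1640 with 10% FBS and […] 2-mercaptoethanol. Permeabilized cells at 2×10^4/well, triplicate wells, exposed to peptides including 5 μM. JC-1 read-out; depolarization expressed as percentage relative to FCCP (full) and DMSO (none). At least three biological replicates.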

Assay [3] deals with T1, Bcl-xL (residues 1-209) (Homo sapiens, UniProt Q07817). Kind of assay: Fluorescence polarization competition binding assay, Bcl-xL. For orientation: Fluorescence polarisation rises when a labelled molecule tumbles more slowly, as on binding a larger partner.
T1 sequence (Q07817 1-209): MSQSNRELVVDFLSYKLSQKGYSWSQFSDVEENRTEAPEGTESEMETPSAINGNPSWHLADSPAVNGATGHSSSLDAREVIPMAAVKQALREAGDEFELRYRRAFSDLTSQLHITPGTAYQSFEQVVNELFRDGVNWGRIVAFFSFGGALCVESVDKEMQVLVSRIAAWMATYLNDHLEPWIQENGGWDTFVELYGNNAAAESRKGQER
For a further assay, the system named is DHL10 cells. Nature of the assay: BH3 profiling, DHL10. Conditions: Bax- and Bak-deleted cell line. The class given is cell-based. An outline of the steps: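 Test peptides (N-acetylated, C-amidated) titrated onto permeabilized Su-DHL10 cells (RPMI 1640, 10% FBS), 2×10^4 cells/well, triplicate wells per concentration. JC-1 fluorescence gives membrane-potential loss, normalized as 1 – [(Dsample–DFCCP)/(DDMSO–DFCCP)] against FCCP and DMSO. EC50 from global fit with linked baselines; at least three biological replicates, 2-3 days of culture apart.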

Assay [4] deals with primary human platelets (Bcl-xL dependent) (Homo sapiens, UniProt Q07817). The note with it: primary human platelet samples.
Sequence of primary human platelets (Bcl-xL dependent) (Q07817 1-209): as above
Another assay relates to Bcl-xL. Kind of assay: Yeast-surface display, dual color fluorescence binding with competitors. The note with it: 100-fold excess of each competitor, yeast-displayed peptide. Set-up: species or system human. The method in brief:
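Yeast displaying BH3 peptides incubated with 10 nM Bcl-xL plus 1 μM each of Mcl-1, Bfl-1, Bcl-2 and Bcl-w, competitors premixed. Proteins are E. coli-expressed human constructs. Detection uses primary and labeled secondary antibodies: FITC marks peptide expression, APC marks receptor binding. Flow cytometry with 488 and/or 561 nm excitation.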

For assay [5], the target named is T2, Bcl-2 (residues 1-217) (Homo sapiens, UniProt P10415). Kind of assay: Fluorescence polarization competition binding assay, Bcl-2. An outline of the steps: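 Human Bcl-2 (residues 1-217), expressed in E. coli. Buffer: 20 mM sodium phosphate, 50 mM NaCl, 1 mM EDTA, 0.001% Triton X, 5% DMSO, pH 7.8, 25 °C. Competition: test peptide serially diluted, 10 nM fluorescein Bim-BH3 added, 15 min at RT, then 50 nM Bcl-2 (final). Anisotropy read over 2-48 h, then curves fit. Direct: titrated protein, 10 nM probe, read 4-24 h.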
T2 sequence (P10415 1-217): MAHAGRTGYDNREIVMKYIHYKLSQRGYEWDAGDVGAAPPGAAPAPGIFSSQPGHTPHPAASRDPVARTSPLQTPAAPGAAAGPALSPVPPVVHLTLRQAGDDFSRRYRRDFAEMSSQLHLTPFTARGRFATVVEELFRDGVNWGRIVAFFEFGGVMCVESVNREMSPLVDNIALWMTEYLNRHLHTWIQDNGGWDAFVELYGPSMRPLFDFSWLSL

The target in a further assay is Mcl-1 (residues 172-327) (Homo sapiens, UniProt Q07820). Nature of the assay: Fluorescence polarization binding assay, Mcl-1. Conditions: FP competition. An outline of the steps:
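E. coli-expressed Mcl-1 (residues 172-327) in competition FP: 20 mM sodium phosphate, 50 mM NaCl, 1 mM EDTA, 0.001% Triton X, 5% DMSO, pH 7.8, 25 °C. Serially diluted unlabeled peptide plus 10 nM fluorescein tracer, 15 min, then protein. Tracer is 18-mer Bim-BH3 with 50 nM Mcl-1, or 23-mer Hrk-BH3 with 500 nM Mcl-1.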

The target of a further assay is T3, Bcl-w (residues 1-164) (Homo sapiens, UniProt Q92843).
T3 sequence (Q92843 1-164): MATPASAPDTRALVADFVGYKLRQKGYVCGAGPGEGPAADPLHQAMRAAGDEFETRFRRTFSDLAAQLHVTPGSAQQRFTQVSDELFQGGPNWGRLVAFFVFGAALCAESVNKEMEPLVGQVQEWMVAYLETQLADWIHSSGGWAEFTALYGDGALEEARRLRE
Kind of assay: Fluorescence polarization competition binding assay, Bcl-w. Conditions: four mutations combined. The method in brief: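 E. coli-expressed Bcl-w (residues 1-164), 50 nM final, competed against 10 nM N-terminal fluorescein 18-mer Bim-BH3. Unlabeled peptide serially diluted and premixed with tracer 15 min before protein. Buffer: 20 mM sodium phosphate, 50 mM NaCl, 1 mM EDTA, 0.001% Triton X, 5% DMSO, pH 7.8, 25 °C.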

The target in assay [6] is OCI-Ly1 cells (Bcl-2 dependent) (Homo sapiens, UniProt P10415).
Sequence of OCI-Ly1 cells (Bcl-2 dependent) (P10415 whole entry, the tested form may be a part): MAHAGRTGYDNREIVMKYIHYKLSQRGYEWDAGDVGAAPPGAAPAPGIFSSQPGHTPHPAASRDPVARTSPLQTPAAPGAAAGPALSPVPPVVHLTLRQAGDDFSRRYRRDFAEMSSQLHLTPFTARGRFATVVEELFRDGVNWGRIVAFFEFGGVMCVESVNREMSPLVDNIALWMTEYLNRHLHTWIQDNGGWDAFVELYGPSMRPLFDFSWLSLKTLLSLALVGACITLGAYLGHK
The target of assay [7] is T1, Bcl-xL (residues 1-209). Nature of the assay: fluorescence polarisation.
Assay [8] addresses T2, Bcl-2 (residues 1-217). Kind of assay: fluorescence polarisation.
Assay [9] concerns the target Bcl-2 (residues 1-217) (human, UniProt P10415 1-217). Kind of assay: fluorescence polarisation.
In assay [10] the target is Bcl-xL (residues 1-209) (human, UniProt Q07817-1 1-209). Kind of assay: fluorescence polarisation.
Sequence of Bcl-xL (residues 1-209) (human, UniProt Q07817-1 1-209) (Q07817 1-209): as the sequence (Q07817 1-209) above

These results are taken from article PMC4357494 (Journal of molecular biology, 2014).

Where a SMILES comes first, the peptide text is derived from it.

Sequence of Mcl-1 (residues 172-327) (Q07820 172-327): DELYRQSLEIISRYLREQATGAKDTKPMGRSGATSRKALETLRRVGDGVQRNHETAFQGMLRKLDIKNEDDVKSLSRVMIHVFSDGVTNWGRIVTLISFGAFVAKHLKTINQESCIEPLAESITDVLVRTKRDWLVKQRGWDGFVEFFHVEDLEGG
Sequence of Bcl-2 (residues 1-217) (human, UniProt P10415 1-217) (P10415 1-217): as the sequence (P10415 1-217) above

In turn, `CC[C@H](C)[C@H](NC(=O)[C@H](CCC(=O)O)NC(=O)[C@H](CCCNC(=N)N)NC(=O)[C@H](C)NC(=O)[C@H](Cc1c[nH]c2ccccc12)NC(=O)[C@H](CCC(N)=O)NC(C)=O)C(=O)NCC(=O)N[C@@H](C)C(=O)N[C@@H](CCC(N)=O)C(=O)N[C@@H](CC(C)C)C(=O)N[C@@H](CCCNC(=N)N)C(=O)N[C@@H](CCCNC(=N)N)C(=O)N[C@@H](CCSC)C(=O)N[C@@H](C)C(=O)N[C@@H](CC(=O)O)C(=O)N[C@@H](CC(=O)O)C(=O)N[C@@H](CC(C)C)C(=O)N[C@@H](CC(N)=O)C(=O)N[C@@H](C)C(=O)N[C@@H](CCC(N)=O)C(=O)N[C@@H](Cc1ccc(O)cc1)C(=O)N[C@@H](CCC(=O)O)C(=O)N[C@@H](CCCNC(=N)N)C(N)=O` [Puma, reference compound] came in with an EC50 in assay [1] of 663 ± 223 nM. Further, the “depolarization in the Mcl-1 dependent line (in words)” value in [2] is recorded as “strong response”.
With `CC[C@H](C)[C@H](NC(=O)[C@H](CCC(=O)O)NC(=O)[C@@H]1CCCN1C(=O)[C@H](CCCNC(=N)N)NC(C)=O)C(=O)N[C@@H](Cc1c[nH]c2ccccc12)C(=O)N[C@@H](Cc1ccc(O)cc1)C(=O)N[C@@H](C)C(=O)N[C@@H](CCC(N)=O)C(=O)NCC(=O)N[C@@H](CC(C)C)C(=O)N[C@@H](CCCCN)C(=O)N[C@@H](CCCNC(=N)N)C(=O)N[C@@H](Cc1ccccc1)C(=O)NCC(=O)N[C@@H](CC(=O)O)C(=O)N[C@@H](CCC(=O)O)C(=O)N[C@@H](Cc1ccccc1)C(=O)N[C@@H](CC(N)=O)C(=O)N[C@@H](C)C(=O)N[C@@H](Cc1ccc(O)cc1)C(=O)N[C@@H](Cc1ccc(O)cc1)C(=O)N[C@@H](C)C(=O)N[C@@H](CCCNC(=N)N)C(N)=O` [XXA1] (Ac-RPEIWYAQGLKRFGDEFNAYYAR-NH2), the Ki on Bcl-xL (residues 1-209) [3] is at most 0.1 nM. Also, on Bcl-xL (residues 1-209) [3] (FP competition with fluorescein 18-residue Bim-BH3), the “affinity for Bcl-xL (in words)” value was “sub-nanomolar”. The EC50 in assay [1] was 540 ± 183 nM. Further, the “non-specific pore forming activities” value in the assay on DHL10 cells is recorded as “None”. Besides, in assay [4], the “depolarization of platelets (in words)” value was “potent depolarization”. In addition, the “binding to Bcl-xL in the presence of competitor pro-survival proteins” value with Bcl-xL is reported as “robust binding”. For the same molecule, the “depolarization in the Mcl-1 dependent line (in words)” value in assay [2] is on record as “low amount of depolarization”. This molecule also returned a Kd at Bcl-2 (residues 1-217) [5] of about 17 nM. Further, on Mcl-1 (residues 172-327), the “competition with fluorescently labeled Bim-BH3 for binding to Mcl-1 (in words)” value is “Neither XXA1 nor XXA1_G2gE could compete”. At Bcl-w (residues 1-164), the “weakening of binding to Bcl-w relative to Bim-BH3” value is on record as ~ 150 fold.
Take `CC[C@H](C)[C@H](NC(C)=O)C(=O)N[C@@H](Cc1c[nH]c2ccccc12)C(=O)N[C@@H](Cc1ccc(O)cc1)C(=O)N[C@@H](C)C(=O)N[C@@H](CCC(N)=O)C(=O)NCC(=O)N[C@@H](CC(C)C)C(=O)N[C@@H](CCCCN)C(=O)N[C@@H](CCCNC(=N)N)C(=O)N[C@@H](Cc1ccccc1)C(=O)NCC(=O)N[C@@H](CC(=O)O)C(=O)N[C@@H](CCC(=O)O)C(=O)N[C@@H](Cc1ccccc1)C(=O)N[C@@H](CC(N)=O)C(=O)N[C@@H](C)C(=O)N[C@@H](Cc1ccc(O)cc1)C(=O)N[C@@H](CCCCN)C(N)=O` [Y4eK_18] (Ac-IWYAQGLKRFGDEFNAYK-NH2): the “reduction of affinity for Bcl-xL relative to XXA1_Y4eK” value at Bcl-xL (residues 1-209) [3] was ~ 18 fold. For the same molecule, on Bcl-2 (residues 1-217) [5], the “weaker binding to Bcl-2 than parent XXA1_Y4eK” value was ~ 5 fold. Also, the “weaker response than XXA1_Y4eK” value in [6] is 3-4 fold.
Consider `CC[C@H](C)[C@H](NC(=O)[C@H](CCC(=O)O)NC(=O)[C@@H]1CCCN1C(=O)[C@H](CCCNC(=N)N)NC(C)=O)C(=O)N[C@@H](Cc1c[nH]c2ccccc12)C(=O)N[C@@H](Cc1ccc(O)cc1)C(=O)N[C@@H](C)C(=O)N[C@@H](CCC(N)=O)C(=O)NCC(=O)N[C@@H](CC(C)C)C(=O)N[C@@H](CCCCN)C(=O)N[C@@H](CCCNC(=N)N)C(=O)N[C@@H](Cc1ccccc1)C(=O)NCC(=O)N[C@@H](CC(=O)O)C(=O)N[C@@H](CCC(=O)O)C(=O)N[C@@H](Cc1ccccc1)C(=O)N[C@@H](CC(N)=O)C(=O)N[C@@H](C)C(=O)N[C@@H](Cc1ccc(O)cc1)C(=O)N[C@@H](CCCCN)C(N)=O` [Y4eK_21] (Ac-RPEIWYAQGLKRFGDEFNAYK-NH2), for which the Ki was found to be 0.4 nM at Bcl-xL (residues 1-209) [3] and 430 nM on Bcl-2 (residues 1-217) [5]. Besides, at Bcl-2 (residues 1-217) [5] (ratio of FP binding constants), the “specificity for Bcl-xL over Bcl-2” value is ~ 1000 fold. In addition, the “weaker response than XXA1_Y4eK” value in assay [6] was 3-4 fold.
Consider “Bim-BH3 with the point mutation E2gG (peptide)”, for which the Ki with Bcl-xL (residues 1-209) [7] was under 0.1 nM. The molecule further showed a fold weaker binding than Bim-BH3 with Bcl-2 (residues 1-217) [8] of 7 fold.
On the same counts, the results for “Bim-BH3 with the point mutation I2dY (peptide)” are under 0.1 nM and 5 fold.
As for “Bim-BH3 with the point mutation I3dF (peptide)”, in the assay with Bcl-xL (residues 1-209) [7], the Ki is under 0.1 nM.
Same read-out and setting: for “Bim-BH3 with the point mutation R3bK (peptide)” the value was under 0.1 nM; for Hrk-BH3, unlabeled 23-residue peptide, 10 nM; for Puma-BH3, unlabeled 23-residue peptide, 2 nM.
As for Ac-IWYAQGLKRFGDEFNAYK-NH2 (designed binder) [Y4eK_18], the “fold weaker binding than XXA1_Y4eK” value with Bcl-2 (residues 1-217) [9] was about 5 fold. Further, the Ki with Bcl-xL (residues 1-209) [10] was about 2 nM.
In the assay with Bcl-xL (residues 1-209) [10], Ac-WAAQRYGRELRRMSDEFVDSFKK-NH2 [Bad-BH3, unlabeled 23-residue peptide] returned a Ki of at most 0.1 nM.

The term EC50 denotes the midpoint of the concentration-response curve. Read a low EC50 as higher potency in that assay. Usually Ki stands for the equilibrium dissociation constant of an inhibitor or competing ligand from its target. A higher Ki goes with a looser hold on the target. By Kd is commonly meant the concentration at which binding is half-saturated.
